From PMC2944037 (Environmental toxicology and chemistry / SETAC, 2010)
“Also recorded” adds a separate entry of the source. Read-outs that look alike come from different tables or passages of the source. Values belong to the molecule of their own block, whether it stands above or below them.

Assays:
hER = settings: read-out: EC50, hER agonist; cited from earlier work
[1] = molecular target: alligator estrogen receptor alpha (aERα) (Alligator mississippiensis, UniProt Q765N7); experiment: Cell-free competitive binding assay with baculovirus-expressed recombinant aERα; set-up: species or system American alligator (Alligator mississippiensis); settings: for RBA, Alligator: IC50 of 17β-estradiol / IC50 of compound × 100; for Binding classification for aERα: non-binder <50% E2 displaced, equivocal binder 50% or greater but <80%; for Binder class, Alligator: aERα, displacement of [3H]E2 at highest soluble concentration; for E2 displaced from aERα: maximum displacement of radiolabeled E2
aERα [2] = settings: read-out: Dissociation constant (Kd) of aERα for E2; recombinant aERα; cited from earlier work
aERα [3] = experiment: CV1 transactivation assay with exogenous aERα; format: cell-based, American alligator (Alligator mississippiensis)
endogenous hERα and hERβ = experiment: T47D-KBluc transactivation assay; format: cell-based, human
Procedure, shortened: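 Stably transfected T47D reporter line (endogenous ERα/ERβ, 3×-ERE-TATA-Luc) was plated at 10,000 cells/well and dosed after overnight culture for 24 h. […] After PBS rinse and lysis, luciferase RLU was read with D-luciferin and converted to log fold induction. One-way ANOVA was applied. There were two independent experiments, four wells per treatment.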

human MCF-7 cells = settings: proliferation of human MCF-7 cells; cited from earlier work
alligator embryos = settings: cited from earlier work
[4] = molecular target: T1, human estrogen receptor alpha (hERα) (Homo sapiens, UniProt P03372); experiment: Cell-free competitive binding assay with baculovirus-expressed recombinant hERα; settings: for Binding classification for hERα: non-binder <50% E2 displaced, equivocal binder 50% or greater but <80%; for RBA, Human: IC50 of 17β-estradiol / IC50 of compound × 100; for Binder class, Human: hERα, displacement of [3H]E2 at highest soluble concentration; for E2 displaced from hERα: maximum displacement of radiolabeled E2
T1 sequence (P03372 1-595): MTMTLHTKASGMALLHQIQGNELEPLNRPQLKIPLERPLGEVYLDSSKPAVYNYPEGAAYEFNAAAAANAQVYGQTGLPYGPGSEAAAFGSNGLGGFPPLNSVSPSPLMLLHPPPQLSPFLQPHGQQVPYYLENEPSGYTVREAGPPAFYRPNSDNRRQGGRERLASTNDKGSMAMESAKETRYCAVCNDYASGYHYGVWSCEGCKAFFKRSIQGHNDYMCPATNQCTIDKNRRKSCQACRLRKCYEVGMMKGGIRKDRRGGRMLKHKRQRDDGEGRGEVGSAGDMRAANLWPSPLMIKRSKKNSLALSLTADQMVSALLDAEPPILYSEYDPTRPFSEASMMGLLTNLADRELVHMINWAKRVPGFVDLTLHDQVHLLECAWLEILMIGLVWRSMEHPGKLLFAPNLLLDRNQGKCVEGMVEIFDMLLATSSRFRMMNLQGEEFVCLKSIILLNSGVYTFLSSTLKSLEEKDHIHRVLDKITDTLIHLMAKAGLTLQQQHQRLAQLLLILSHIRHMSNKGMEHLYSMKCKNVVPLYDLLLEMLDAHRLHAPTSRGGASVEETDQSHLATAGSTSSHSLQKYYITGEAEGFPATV

[5] = test system: human estrogen receptor (hER); settings: cited from earlier work
[6] = test system: alligator estrogen receptor (aER) derived from adult female alligator oviductal tissue; settings: cited from earlier work
CV1 cells = experiment: Cell distress observed in the CV1 transactivation assay; format: cell-based, monkey; settings: 30 μM
T47D-KBluc cells = experiment: Cytotoxicity observed in the T47D-KBluc assay; format: cell-based, human; settings: 30 μM
hERα = hERα (Homo sapiens, UniProt P03372); experiment: CV1 transactivation assay with exogenous hERα; format: cell-based

Compound: OC(c1ccc(Cl)cc1)(c1ccccc1Cl)C(Cl)(Cl)Cl (racemic) [racemic (±) o,p′-dicofol, o,p′-dicofol]
EC50 (hER): 4200 nM

Compound: OC(c1ccc(Cl)cc1)(c1ccccc1Cl)C(Cl)(Cl)Cl (single isomer, unassigned; (-)) [(−) o,p′-dicofol, o,p′-dicofol]
EC50 (hER): 510 nM

RBA, Alligator [1]: 100
Compound: C[C@]12CC[C@@H]3c4ccc(O)cc4CC[C@H]3[C@@H]1CC[C@@H]2O [17β-Estradiol, reference compound]
Kd (aERα [2]): 0.44 ± 0.039 nM
Transcription of estrogen responsive gene with aERα (aERα [3]; CV1 cells): induced transcription
Transcriptional activation of estrogen-dependent reporter (endogenous hERα and hERβ; T47D-KBluc cells): dose dependent transactivation

Compound: CCNc1nc(Cl)nc(NC(C)C)n1 [Atrazine]
Binding to aERα ([1]; at concentrations up to 100 μM): not able to bind
Binding classification for aERα [1]: not able to bind; also recorded: non-binders
Activity in the E-screen assay (human MCF-7 cells): inactive
Sex reversal (alligator embryos; 33°C, stage 21, single topical egg exposure to 0.14, 1.40, or 14.0 ppm): no sex reversal at any concentration
Gonadal aromatase activity (alligator embryos; in ovo exposure): did alter gonadal aromatase activity
Plasma E2 concentrations (alligator embryos; in ovo exposure): not plasma E2 concentrations
Binding to hERα ([4]; at concentrations up to 100 μM): not able to bind
Binding classification for hERα [4]: not able to bind; also recorded: non-binders
Binding to hER [5]: do not bind
Binding to oviduct-derived aER [6]: able to bind

IC50 [1]: 1070 nM
RBA, Alligator [1]: 0.07
RBA, Human [4]: 0.05
Compound: CC(C)(c1ccc(O)cc1)c1ccc(O)cc1 [Bisphenol A, reference compound]

Compound: CCNc1nc(Cl)nc(NC(C)(C)C#N)n1 [Cyanazine, cyanazine]
Binder class, Alligator [1]: NB (Non-binder: displaced less than 50% 17b-estradiol at the highest soluble concentration.)
Activity in the E-screen assay (human MCF-7 cells): inactive

Compound: C[C@]12CC[C@@H]3c4ccc(O)cc4C[C@@H](CCCCCCCCC[S+]([O-])CCCC(F)(F)C(F)(F)F)[C@H]3[C@@H]1CC[C@@H]2O (stereo partly drawn) [ICI, ICI 182,780, reference compound]
Effect of ICI on E2-elicited transcriptional activation (aERα [3]; 1 μM ICI + 10 nM E2, data not shown): ablated
Effect of ICI on E2-elicited transactivation (endogenous hERα and hERβ; 1 μM ICI + 30 pM E2, data not shown): reversed

Compound: CCc1cccc(CC)c1N(COC)C(=O)CCl [alachlor]
Activity in the E-screen assay (human MCF-7 cells): inactive
Binding to hER [5]: do not bind
Binding to oviduct-derived aER [6]: able to bind

Compound: ClC1=C(Cl)C2(Cl)C3C(Cl)C(Cl)CC3C1(Cl)C2(Cl)Cl (stereo not drawn) [chlordane]
Activity in the E-screen assay (human MCF-7 cells): inactive
Binding to oviduct-derived aER [6]: able to bind

Compound: ClC1=C(Cl)[C@]2(Cl)[C@H]3[C@H]([C@H](Cl)C(Cl)[C@@H]3Cl)[C@@]1(Cl)C2(Cl)Cl (stereo partly drawn) [cis-Nonachlor]
RBA, Alligator [1]: 0.006
Binder class, Alligator [1]: EB (Equivocal binder: displaced greater than 50%, but less than 80% at the highest soluble concentration.)
RBA, Human [4]: 0.003
Binder class, Human [4]: EB (Equivocal binder: displaced greater than 50%, but less than 80% at the highest soluble concentration.)

Compound: ClC1=C(Cl)C2(Cl)C3C(Cl)C=CC3C1(Cl)C2(Cl)Cl (stereo not drawn) [heptachlor]
Activity in the E-screen assay (human MCF-7 cells): inactive
Binding to oviduct-derived aER [6]: able to bind

Compound: Cl[C@H]1[C@H](Cl)[C@@H](Cl)[C@@H](Cl)[C@H](Cl)[C@H]1Cl [lindane]
Activity in the E-screen assay (human MCF-7 cells): inactive

Compound: ClC(Cl)=C(c1ccc(Cl)cc1)c1ccccc1Cl [o,p′-DDE, 1-Chloro-2-[2,2-dichloro-1-(4-chlorophenyl)ethenyl]benzene]
IC50 [1]: 85100 nM
Binder class, Alligator [1]: EB (Equivocal binder: displaced greater than 50%, but less than 80% at the highest soluble concentration.)
Binding classification for aERα [1]: equivocal binders
IC50 [4]: 219000 nM
RBA, Human [4]: 0.003
Binder class, Human [4]: EB (Equivocal binder: displaced greater than 50%, but less than 80% at the highest soluble concentration.)
Binding classification for hERα [4]: equivocal binders

Compound: Clc1ccc(C(c2ccccc2Cl)C(Cl)(Cl)Cl)cc1 (stereo not drawn) [o,p′-DDT, 1-Chloro-2-[2,2,2-trichloro-1-(4-chlorophenyl)ethyl]benzene]
IC50 [1]: 977 nM
RBA, Alligator [1]: 0.08

Compound: Clc1ccc(C(c2ccc(Cl)cc2)C(Cl)Cl)cc1 [p,p′-DDD, 1-Chloro-4-[2,2-dichloro-1-(4-chlorophenyl)ethyl]benzene]
Binder class, Alligator [1]: NB (Non-binder: displaced less than 50% 17b-estradiol at the highest soluble concentration.)
Binding classification for aERα [1]: non-binders
Binder class, Human [4]: NB (Non-binder: displaced less than 50% 17b-estradiol at the highest soluble concentration.)
Binding classification for hERα [4]: non-binders

Compound: ClC(Cl)=C(c1ccc(Cl)cc1)c1ccc(Cl)cc1 [p,p′-DDE, 1-Chloro-4-[2,2-dichloro-1-(4-chlorophenyl)ethenyl]benzene]
Binder class, Alligator [1]: NB (Non-binder: displaced less than 50% 17b-estradiol at the highest soluble concentration.)
E2 displaced from aERα [1]: ~28%
Binding classification for aERα [1]: non-binders
Sex ratio (alligator embryos; 100 ppb in ovo, 32°C (mixed sex ratio)): slight female sex bias
Male to female sex reversal (alligator embryos; 100 ppb in ovo, 33.5°C): no male to female sex reversal
Binder class, Human [4]: NB (Non-binder: displaced less than 50% 17b-estradiol at the highest soluble concentration.)
E2 displaced from hERα [4]: ~0%
Binding classification for hERα [4]: non-binders

Compound: OC(c1ccc(Cl)cc1)(c1ccc(Cl)cc1)C(Cl)(Cl)Cl [p,p′-Dicofol, p,p′-dicofol]
RBA, Alligator [1]: 0.02
E2 displaced from aERα [1]: 83%
IC50 ([1]; read-out: IC50 for aERα): 4000 nM
Concentration eliciting maximal transactivation (aERα [3]; CV1 assay, aERα): 10 µM
Transcription of estrogen responsive gene with aERα (aERα [3]; CV1 cells): induced transcription
EC50 (aERα [3]; read-out: EC50, transcriptional activation through aERα, CV1 cells, 3x-ERE-TATA-Luc): 2800 nM
Cell distress (increase in detached cells) (CV1 cells): cell distress
Cytotoxicity (cell detachment, cytopathology) (T47D-KBluc cells): toxic to the cells
Concentration eliciting maximal transactivation (hERα; CV1 assay, hERα): 10 µM
Transcription of estrogen responsive gene with hERα (hERα; CV1 cells): induced transcription
EC50 (hER): 1600 nM
Concentration eliciting maximal transactivation (endogenous hERα and hERβ; T47D-KBluc assay): 10 µM
Transcriptional activation of estrogen-dependent reporter (endogenous hERα and hERβ; T47D-KBluc cells): dose-dependent increase
EC50 (endogenous hERα and hERβ; read-out: EC50, transcriptional activation through hER, T47D-KBluc cells): 1500 nM
RBA, Human [4]: 0.001
Binder class, Human [4]: EB (Equivocal binder: displaced greater than 50%, but less than 80% at the highest soluble concentration.)
E2 displaced from hERα [4]: 58%
Binding classification for hERα [4]: equivocal binder

Compound: ClC1=C(Cl)[C@]2(Cl)[C@H]3[C@H]([C@H](Cl)C(Cl)[C@@H]3Cl)[C@@]1(Cl)C2(Cl)Cl (stereo partly drawn) [trans-Nonachlor]
RBA, Alligator [1]: 0.005
Binder class, Alligator [1]: EB (Equivocal binder: displaced greater than 50%, but less than 80% at the highest soluble concentration.)
E2 displaced from aERα [1]: 68%
Binding classification for aERα [1]: equivocal binder
Binder class, Human [4]: NB (Non-binder: displaced less than 50% 17b-estradiol at the highest soluble concentration.)
E2 displaced from hERα [4]: 48%
Binding classification for hERα [4]: non-binder
